The target in series [1] is T1, D(2) dopamine receptor (Homo sapiens, UniProt P14416). The experiment in a line: Displacement of [3H]NMSP from human dopamine D2S receptor expressed in CHO cell membrane incubated for 1 hr by scintillation counting method. Type of series: cell membranes. The essentials:
(§1)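 Competition binding: [3H]-LSD displacement for 5-HT6 and [3H]-NMSP displacement for D2. Eight compound concentrations, 5 × 10^-6 to 5 × 10^-13 M, each tested in triplicate. Affinity is reported as Ki.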

Series [2] concerns CHO. The experiment in a line: Selectivity ratio of Ki for human dopamine D2S receptor expressed in CHO cell membrane to Ki for human 5HT6 receptor in HEK293 cell membrane. The class given is cell-based. An outline of the steps:
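Ki values come from in-house competition binding: [3H]-LSD displacement at 5-HT6 and [3H]-NMSP displacement at D2. Compounds were tested at eight concentrations from 5×10^-6 to 5×10^-13 M in triplicate. The ratio is D2 Ki divided by 5-HT6 Ki.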

Series [3] has as its target T2, 5-hydroxytryptamine receptor 6 (Homo sapiens, UniProt P50406). The experiment in a line: Displacement of [3H]LSD from human 5HT6 receptor in HEK293 cell membrane incubated for 1 hr by scintillation counting method. Type of series: cell membranes. An outline of the steps:
as §1
(In general: In a radioligand displacement assay an active substance lowers the binding of a labelled ligand.)

A short description of series [4]: Kinetic solubility in sorensen buffer at pH 7.4 incubated for 1 hr by UV-Visible spectrophotometry. Type of series: physicochemical. The following applies: read-out: Kinetic_solubility.
Series [5] deals with Mus musculus. The series is described as follows: Procognitive effect in CD1 mouse assessed as reversal of scopolamine-induced amnesia by measuring time spent in open arm in acquisition phase at 0.3 to 10 mg/kg, sc pretreated for 10 mins followed by scopolamine injection measured after 30 mins by elevated […] maze test. The class given is functional, organism-based. The essentials:
(§2)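 Elevated plus maze in mice. Test article is given subcutaneously, then scopolamine 10 min later. In the acquisition phase (T1), open-arm time % ([open/(open+enclosed)]×100) and transfer latency to the enclosed arm are recorded. Retention phase (T2) follows 24 h later. n = 13–15 per group; data shown as mean ± SEM and median.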

Series [6] has as its system Mus musculus. The series is described as follows: Procognitive effect in CD1 mouse assessed as reversal of scopolamine-induced amnesia by measuring time spent in open arm in retention phase at 0.3 to 10 mg/kg, sc pretreated for 10 mins followed by scopolamine injection measured after 24 hrs by elevated […] maze test. The class given is functional, organism-based. The essentials:
as §2

The target in series [7] is T1, D(2) dopamine receptor. The series is described as follows: Displacement of [3H]methyl-spiperone from human recombinant dopamine D2S receptor expressed in HEK293 cells at 1 uM incubated for 60 mins by scintillation counting method relative to control. Type of series: cell-based. An outline of the steps:
(§3)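 Single-point screen at 1 µM (final) within a 106-target panel of neurotransmitter receptors, transporters and ion channels. Read-out is % radioligand displacement.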

Series [8] deals with D(3) dopamine receptor (Homo sapiens) (UniProt P35462). The experiment in a line: Displacement of [3H]methyl-spiperone from human recombinant dopamine D3 receptor expressed in CHO cells at 1 uM incubated for 60 mins by scintillation counting method relative to control. Type of series: cell-based. An outline of the steps:
(§4)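 Tested at a single concentration in a contract panel of 106 neurotransmitter receptors, transporters and ion channels. Read-out is percent radioligand displacement.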

In series [9] the target is T2, 5-hydroxytryptamine receptor 6. The experiment in a line: Displacement of [3H]LSD from human recombinant 5HT6 receptor expressed in CHO cells at 1 uM incubated for 120 mins by scintillation counting method relative to control. Type of series: cell-based. The essentials: as §3
In series [10] the target is 5-hydroxytryptamine receptor 1B (Rattus norvegicus) (UniProt P28564). The series is described as follows: Displacement of [125I]CYP from 5HT1B receptor in rat cerebral cortex at 1 uM incubated for 120 mins by scintillation counting method relative to control. Type of series: tissue-based. An outline of the steps:
as §4

Series [11] can be described thus: Passive permeability of compound after 4 hrs by sink-PAMPA assay. The class given is ADME. The following applies: read-out: permeability. On the technique in general: The PAMPA barrier holds no transporters, so it reflects passive diffusion.
Series [12] has as its target Cytochrome P450 3A4 (Homo sapiens, UniProt P08684). The experiment in a line: Inhibition of human recombinant CYP3A4 using 7-benzyloxy-trifluoromethylcoumarin as substrate incubated for 30 mins by fluorescence analysis in presence of NADPH. Type of series: ADME.
Series [13] deals with Cytochrome P450 2D6 (Homo sapiens, UniProt P10635). The experiment in a line: Inhibition of human recombinant CYP2D6 using AMMC as substrate incubated for 45 mins by fluorescence analysis in presence of NADPH. The class given is ADME.

From ChEMBL document CHEMBL3797149, “1-Sulfonyl-6-Piperazinyl-7-Azaindoles as potent and pseudo-selective 5-HT6 receptor antagonists” (Bioorg Med Chem Lett, 2016) come the findings set out here.

Each structure is given as a SMILES string. The source made the active and inactive calls. No cut-off for these calls is given here.

T2 sequence (P50406 whole entry): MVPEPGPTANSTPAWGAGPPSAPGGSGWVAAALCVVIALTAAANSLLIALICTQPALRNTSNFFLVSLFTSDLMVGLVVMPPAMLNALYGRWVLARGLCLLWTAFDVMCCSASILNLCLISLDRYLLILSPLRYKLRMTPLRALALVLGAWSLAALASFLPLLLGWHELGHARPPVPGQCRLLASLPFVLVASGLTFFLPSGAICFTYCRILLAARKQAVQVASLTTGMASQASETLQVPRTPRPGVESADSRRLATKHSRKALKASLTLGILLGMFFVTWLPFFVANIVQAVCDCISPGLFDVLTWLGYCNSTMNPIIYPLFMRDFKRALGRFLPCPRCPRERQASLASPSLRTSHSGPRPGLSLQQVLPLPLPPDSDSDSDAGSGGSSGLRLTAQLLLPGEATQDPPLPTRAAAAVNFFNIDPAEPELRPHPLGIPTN
T1 sequence (P14416 whole entry): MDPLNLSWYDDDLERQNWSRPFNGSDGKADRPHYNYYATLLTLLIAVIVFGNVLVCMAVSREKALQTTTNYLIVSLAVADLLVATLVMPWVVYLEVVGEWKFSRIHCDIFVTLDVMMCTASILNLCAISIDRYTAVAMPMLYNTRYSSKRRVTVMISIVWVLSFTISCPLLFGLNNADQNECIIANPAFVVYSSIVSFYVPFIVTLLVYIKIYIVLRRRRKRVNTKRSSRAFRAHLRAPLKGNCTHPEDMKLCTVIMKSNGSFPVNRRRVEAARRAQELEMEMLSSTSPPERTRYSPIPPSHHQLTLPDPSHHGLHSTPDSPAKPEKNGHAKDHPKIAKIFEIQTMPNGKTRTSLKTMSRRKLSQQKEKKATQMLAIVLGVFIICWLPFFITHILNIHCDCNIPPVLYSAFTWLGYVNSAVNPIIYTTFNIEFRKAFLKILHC
5-hydroxytryptamine receptor 1B (Rattus norvegicus), sequence (P28564 whole entry): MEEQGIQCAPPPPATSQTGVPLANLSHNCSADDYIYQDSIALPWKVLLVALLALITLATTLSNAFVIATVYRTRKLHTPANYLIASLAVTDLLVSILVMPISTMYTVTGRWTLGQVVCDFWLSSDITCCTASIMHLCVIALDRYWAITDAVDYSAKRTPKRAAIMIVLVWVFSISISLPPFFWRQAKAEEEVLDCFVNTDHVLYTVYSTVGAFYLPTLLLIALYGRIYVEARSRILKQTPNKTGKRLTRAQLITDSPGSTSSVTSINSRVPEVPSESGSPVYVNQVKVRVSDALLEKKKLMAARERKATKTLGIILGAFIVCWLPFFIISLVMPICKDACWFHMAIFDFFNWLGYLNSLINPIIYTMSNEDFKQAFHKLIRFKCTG
Cytochrome P450 2D6, sequence (P10635 whole entry): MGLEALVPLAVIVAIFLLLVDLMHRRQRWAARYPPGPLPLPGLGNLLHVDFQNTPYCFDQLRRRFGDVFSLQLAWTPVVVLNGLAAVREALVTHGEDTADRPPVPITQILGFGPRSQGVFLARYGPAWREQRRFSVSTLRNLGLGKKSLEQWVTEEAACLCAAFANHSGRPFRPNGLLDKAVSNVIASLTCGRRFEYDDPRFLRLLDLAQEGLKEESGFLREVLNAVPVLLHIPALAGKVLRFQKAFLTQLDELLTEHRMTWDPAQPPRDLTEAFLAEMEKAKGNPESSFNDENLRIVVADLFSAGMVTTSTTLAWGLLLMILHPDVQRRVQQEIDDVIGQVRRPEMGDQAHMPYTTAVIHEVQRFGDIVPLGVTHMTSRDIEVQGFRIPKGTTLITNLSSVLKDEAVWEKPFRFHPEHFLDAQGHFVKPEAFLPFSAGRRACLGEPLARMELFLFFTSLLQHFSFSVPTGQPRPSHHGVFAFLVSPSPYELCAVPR
D(3) dopamine receptor (Homo sapiens), sequence (P35462 whole entry): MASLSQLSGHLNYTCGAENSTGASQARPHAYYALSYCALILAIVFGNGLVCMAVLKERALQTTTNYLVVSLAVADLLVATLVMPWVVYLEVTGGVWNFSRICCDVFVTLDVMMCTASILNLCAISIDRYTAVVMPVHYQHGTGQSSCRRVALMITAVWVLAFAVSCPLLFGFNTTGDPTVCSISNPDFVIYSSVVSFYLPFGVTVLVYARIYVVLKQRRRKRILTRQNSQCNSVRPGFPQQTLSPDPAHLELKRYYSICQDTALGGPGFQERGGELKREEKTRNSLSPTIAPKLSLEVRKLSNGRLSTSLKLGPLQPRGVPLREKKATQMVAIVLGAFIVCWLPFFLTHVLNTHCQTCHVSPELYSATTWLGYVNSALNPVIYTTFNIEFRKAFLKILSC
Cytochrome P450 3A4, sequence (P08684 whole entry): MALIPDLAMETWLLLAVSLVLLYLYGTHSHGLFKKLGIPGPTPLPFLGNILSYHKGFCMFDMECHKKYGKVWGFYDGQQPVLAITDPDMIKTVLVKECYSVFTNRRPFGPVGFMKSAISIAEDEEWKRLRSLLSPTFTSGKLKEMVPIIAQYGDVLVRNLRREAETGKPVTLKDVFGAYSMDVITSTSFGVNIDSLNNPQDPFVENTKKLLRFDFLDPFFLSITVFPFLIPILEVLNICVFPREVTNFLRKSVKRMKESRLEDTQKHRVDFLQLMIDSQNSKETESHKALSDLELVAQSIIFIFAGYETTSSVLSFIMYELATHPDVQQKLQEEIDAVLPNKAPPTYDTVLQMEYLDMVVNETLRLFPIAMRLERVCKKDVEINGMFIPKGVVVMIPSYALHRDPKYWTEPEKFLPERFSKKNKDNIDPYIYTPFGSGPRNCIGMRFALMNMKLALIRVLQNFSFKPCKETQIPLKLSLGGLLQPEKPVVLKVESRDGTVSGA

As usually defined, the Ki is a dissociation constant, usually derived from enzyme kinetics or from competition with a known ligand. For the compound `CN1CCN(c2cc(-c3ccc(C(F)(F)F)cc3)c3ccn(S(C)(=O)=O)c3n2)CC1`, the Ki stood at 1230 nM in series [1] and 54 nM in [3]. In addition, the Ratio Ki in series [2] stood at 22.
For `CC(C)CS(=O)(=O)n1ccc2c(-c3cccc(C(F)(F)F)c3)cc(N3CCN(C)CC3)nc21`, the Ki in series [1] worked out at 630 nM; in series [3], 48 nM. Also, the Ratio Ki in [2] stood at 13.
In the case of `CC(C)CS(=O)(=O)n1ccc2c(-c3ccc(C#N)cc3)cc(N3CCN(C)CC3)nc21`, the inhibitory constant (Ki) in [1] is 205 nM; in series [3] it was 7 nM. For the same compound, the Ratio Ki in series [2] is 29.
For `CN1CCN(c2cc(-c3ccc(C(F)(F)F)cc3)c3ccn(S(=O)(=O)C4CCCCC4)c3n2)CC1`, in that order: > 2000 nM, 15 nM and > 133.
In the case of `CC(C)CS(=O)(=O)n1ccc2c(-c3ccc(C(F)(F)F)cc3)cc(N3CCN(C)CC3)nc21.O=S(=O)(O)O`, in series [4], the solubility kinetic at 1 h turned out to be 10 µg/mL.
On to `CC(C)CS(=O)(=O)n1ccc2c(-c3ccc(OCc4ccccc4)cc3)cc(N3CCN(C)CC3)nc21`, for which the Ki in [1] was found to be 86 nM; in [3], 290 nM. Also, the Ratio Ki in series [2] worked out at 0.3.
`CC(C)CS(=O)(=O)n1ccc2c(-c3ccc(=O)[nH]c3)cc(N3CCN(C)CC3)nc21`: the inhibition constant Ki was > 2000 nM in [1] and 231 nM in series [3]. Also, the Ratio Ki in series [2] is > 8.
For `Cc1cc(-c2cc(N3CCN(C)CC3)nc3c2ccn3S(=O)(=O)CC(C)C)c(C)s1`, in that order: 640 nM, 12 nM and 53.
For `Cc1noc(C)c1-c1cc(N2CCN(C)CC2)nc2c1ccn2S(=O)(=O)CC(C)C`, in that order: > 2000 nM, 129 nM and > 15.
On to `CC(C)CS(=O)(=O)n1ccc2c(-c3ccc(O)cc3)cc(N3CCN(C)CC3)nc21`, for which the values for the Ki in [1] and in series [3] were 108 nM and 22 nM, respectively. In addition, the Ratio Ki in series [2] came to 5.
The matching figures for `CC(C)CS(=O)(=O)n1ccc2c(-c3cnn(C)c3)cc(N3CCN(C)CC3)nc21`: > 2000 nM, 87 nM and > 23.
With `CC(C)CS(=O)(=O)n1ccc2c(-c3ccc(C(F)(F)F)cc3)cc(N3CCN(C)CC3)nc21.O=C(O)C(O)C(O)C(=O)O`, the solubility kinetic at 1 h in [4] came out at 11 µg/mL.
In the case of `CC(C)CS(=O)(=O)n1ccc2c(-c3ccccc3C(F)(F)F)cc(N3CCN(C)CC3)nc21`, the inhibition constant (Ki) came out at 113 nM in series [1] and 24 nM in [3]. In series [2], the Ratio Ki came out at 5.
As for `COc1ccc(-c2cc(N3CCN(C)CC3)nc3c2ccn3S(=O)(=O)CC(C)C)cc1`, the values for the inhibition constant Ki in [1] and in series [3] were 22 nM and 2 nM, respectively. Also, the Ratio Ki in series [2] turned out to be 9.
For `CC(C)S(=O)(=O)n1ccc2c(-c3ccc(C(F)(F)F)cc3)cc(N3CCN(C)CC3)nc21`, in that order: 25 nM, 6 nM and 4.
For `CN1CCN(c2cc(-c3ccc(C(F)(F)F)cc3)c3ccn(S(=O)(=O)C4CCOCC4)c3n2)CC1`, in that order: > 2000 nM, 7 nM and > 285.
For `CCc1ccc(-c2cc(N3CCN(C)CC3)nc3c2ccn3S(=O)(=O)CC(C)C)cc1`, in that order: 614 nM, 11 nM and 56.
On to `CC(C)CS(=O)(=O)n1ccc2c(-c3ccc(C(F)(F)F)cc3)cc(N3CCN(C)CC3)nc21`, for which, in series [2], the Ratio Ki worked out at 80. Also, the outcome in series [5] and in series [6] was Active.
Regarding `CC(C)CS(=O)(=O)n1ccc2c(-c3ccc(C(F)(F)F)cc3)cc(N3CCN(C)CC3)nc21.O=C(O)/C=C/C(=O)O`, in [4], the solubility kinetic at 1 h was determined as 20 µg/mL.
Regarding `Br.CC(C)CS(=O)(=O)n1ccc2c(-c3ccc(C(F)(F)F)cc3)cc(N3CCN(C)CC3)nc21`, the solubility kinetic at 1 h in [4] was determined as 65 µg/mL.
With `CC(C)CS(=O)(=O)n1ccc2c(-c3ccccc3)cc(N3CCN(C)CC3)nc21`, the results for the Ki in series [1] and in [3] were 547 nM and 16 nM, respectively. In addition, the Ratio Ki in [2] turned out to be 35.
Broadly, the inhibition is the relative decrease from the control value, in per cent. By IC50 is commonly meant the concentration needed to halve the response being measured. Take `CC(C)CS(=O)(=O)n1ccc2c(-c3ccc(C(F)(F)F)cc3)cc(N3CCNCC3)nc21`: the inhibitory constant (Ki) in [1] came to 1700 nM; in [3], 3 nM. Also, the inhibition in series [7] was found to be 60%; in [8], 94%; in series [9], 100%; in series [10], 72%. Moreover, the Papp at 4 h in series [11] was determined as 92 ×10⁻⁶ cm/s. The half-inhibitory concentration (IC50) in series [12] is < 1100 nM; in series [13], > 10000 nM.
For the compound `CC(C)CS(=O)(=O)n1ccc2c(-c3ccc(C(=O)N(C)C)cc3)cc(N3CCN(C)CC3)nc21`, the inhibitory constant (Ki) in series [1] and in series [3] was > 2000 nM each time.
Regarding `CC(C)CS(=O)(=O)n1ccc2c(-c3ccc(C(F)(F)F)cc3)cc(N3CCN(C)CC3)nc21.O=C(O)CC(O)(CC(=O)O)C(=O)O`, the solubility kinetic at 1 h in [4] amounted to 14 µg/mL.
As to `CC(C)CS(=O)(=O)n1ccc2c(-c3ccc4[nH]ccc4c3)cc(N3CCN(C)CC3)nc21`, the inhibitory constant (Ki) in [1] was determined as 382 nM; in series [3] it was 5 nM. Also, in series [2], the Ratio Ki amounted to 76.
Regarding `CC(C)CS(=O)(=O)n1ccc2c(-c3ccc(C(F)(F)F)cc3)cc(N3CCN(C)CC3)nc21.Cl`, in [4], the solubility kinetic at 1 h was determined as 14 µg/mL.
As to `COCCS(=O)(=O)n1ccc2c(-c3ccc(C(F)(F)F)cc3)cc(N3CCN(C)CC3)nc21`, the Ki came to 52 nM in series [1] and 8 nM in series [3]. In series [2], the Ratio Ki is 6.
The matching figures for `CC(C)CS(=O)(=O)n1ccc2c(-c3cccnc3)cc(N3CCN(C)CC3)nc21`: > 2000 nM, 36 nM and > 55.
